# Shown are actives, neighbours in structure and some others; about 1.2% of the full set was active somewhere.
# UBC9 SUMO inh = inhibitors of human SUMOylation (UBC9); HTRF SUMOylation assay, SAE1/SAE2 + UBC9, in vitro; inhibition, % at 35 µM; actives 0.36% (n = 290,000); in the data active = inhibition above about 50%, passing the limit was not always enough
# TDP2 inh = blocks human TDP2 phosphodiesterase activity | O95551 | recombinant TDP2, T5PNP hydrolysis, p-nitrophenol absorbance 415 nm | inhibition, % at 12.8 µM | actives 0.34% (n = 370,000);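 active = inhibition above the mean of all tested compounds plus 3 SD, set per campaign, cut at about 25% in these data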;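 note: 0% = DMSO with enzyme and 100% = buffer with substrate but no TDP2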
#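 Read-out basis: percent inhibition. System: recombinant human TDP2. Buffer or medium: Mg2+-containing Tris-HCl buffer, pH 7.5. Repeats: single replicate. Timing: reaction 2 h, 37 °C. Benchmarks: high control without enzyme, low control DMSO plus TDP2. Probe or stimulus: 5 mM T5PNP. Doses: 12.8 µM only. Measured by: epi absorbance of p-nitrophenol freed from T5PNP by hydrolysis.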
# NSD2 inh = blocks human histone methyltransferase NSD2. O96028. NSD2 peptide methylation, AlphaScreen, 120 min. inhibition, % at 12.5 µM. actives 0.54% (n = 310,000). AID 743445; in the data active = inhibition above about 50%
# Target sequence (O96028 whole entry, looked up): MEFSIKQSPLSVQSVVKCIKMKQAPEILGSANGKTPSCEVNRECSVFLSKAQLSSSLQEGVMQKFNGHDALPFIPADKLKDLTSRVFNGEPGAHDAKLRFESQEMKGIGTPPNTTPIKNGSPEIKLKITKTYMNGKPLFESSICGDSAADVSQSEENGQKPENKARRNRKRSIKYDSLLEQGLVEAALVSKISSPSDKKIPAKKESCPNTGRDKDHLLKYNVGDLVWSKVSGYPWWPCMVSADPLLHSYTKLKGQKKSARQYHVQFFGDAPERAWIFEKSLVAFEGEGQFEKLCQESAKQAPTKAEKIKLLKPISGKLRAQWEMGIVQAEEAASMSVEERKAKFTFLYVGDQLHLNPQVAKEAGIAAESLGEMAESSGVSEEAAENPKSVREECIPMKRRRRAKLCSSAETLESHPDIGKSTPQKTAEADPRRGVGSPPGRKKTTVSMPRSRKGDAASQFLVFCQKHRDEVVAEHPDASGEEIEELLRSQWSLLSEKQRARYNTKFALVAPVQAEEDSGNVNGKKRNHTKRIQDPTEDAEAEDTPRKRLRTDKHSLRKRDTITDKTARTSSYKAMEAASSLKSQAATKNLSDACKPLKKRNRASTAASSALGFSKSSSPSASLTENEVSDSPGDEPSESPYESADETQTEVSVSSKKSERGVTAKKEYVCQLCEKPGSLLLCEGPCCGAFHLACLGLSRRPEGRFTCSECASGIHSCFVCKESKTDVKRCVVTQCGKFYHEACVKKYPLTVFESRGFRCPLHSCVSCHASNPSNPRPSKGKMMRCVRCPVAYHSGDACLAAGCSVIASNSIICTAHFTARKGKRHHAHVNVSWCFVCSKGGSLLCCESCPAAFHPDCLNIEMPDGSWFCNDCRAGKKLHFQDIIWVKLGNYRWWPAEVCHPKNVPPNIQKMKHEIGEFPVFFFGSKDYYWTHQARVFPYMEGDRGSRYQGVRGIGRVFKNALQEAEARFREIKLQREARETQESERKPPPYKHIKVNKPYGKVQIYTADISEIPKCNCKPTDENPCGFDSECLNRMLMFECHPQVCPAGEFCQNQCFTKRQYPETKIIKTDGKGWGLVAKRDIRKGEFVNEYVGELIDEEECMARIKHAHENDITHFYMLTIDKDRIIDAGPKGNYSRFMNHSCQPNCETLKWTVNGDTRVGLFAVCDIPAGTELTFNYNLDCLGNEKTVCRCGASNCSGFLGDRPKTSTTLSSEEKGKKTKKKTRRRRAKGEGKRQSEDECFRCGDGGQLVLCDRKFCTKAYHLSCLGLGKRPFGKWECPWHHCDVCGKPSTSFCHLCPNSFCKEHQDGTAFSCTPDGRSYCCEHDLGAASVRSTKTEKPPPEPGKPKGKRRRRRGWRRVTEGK
# CTSL1 counter = counter-screen for PFM18AAP inhibitors: inhibitors of F. hepatica cathepsin L1; actives 0.49% (n = 300,000); inhibition, % at 5.96 µM; recombinant F. hepatica cathepsin L1, Z-Leu-Arg-MCA fluorescence;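 active = inhibition above the mean of all tested compounds plus 3 SD, set per screening campaign, cut at about 17% in these data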;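 note: 0% = plate median of test compound wells and 100% = 1 µM Z-Phe-Ala-diazomethylketone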
# The depositor's hits bear a star; x = no result given.
SMILES,UBC9 SUMO inh,TDP2 inh,NSD2 inh,CTSL1 counter
CCCN(CCC)C(=O)CSc1nc2n[nH]c(C)c2c(=N)n1-c1ccc(OCC)cc1,1.5,x,x,7.5
Cc1ccc(C(=O)N/N=C/c2cc(Br)ccc2O)cn1,9.0,-5.5,-3.5,18.7*
Cc1ccc(NCc2nc3ccccc3n2C)cc1,1.8,0.5,1.0,-13.2
COC(=O)[C@]12C[C@H](CC(=O)NCCCN3CCCC3=O)C(=O)N(Cc3ccc(Cl)cc3Cl)C1=C[C@H](C(C)C)O[C@@H]2C1CC1,x,6.4,x,x
Cc1cccc(N2CSC3=C(C#N)C(c4ccc(C)o4)CC(=O)N3C2)c1 (configuration not stated),78.4*,x,x,-3.6
Cc1nnc2sc(SCC(=O)N3CCC(C)CC3)nn2c1=O,9.4,4.7,-0.4,47.3*
Cc1ccc(NC(=O)CCCCCC2NC(=O)NC2C)cc1 (configuration not stated),6.1,x,135.5*,-2.2
CNc1cc(=O)n(C)c(=O)n1-c1ccccc1,x,0.9,-3.6,31.2*
CN(C)[C@H]1CCN(c2ccc3c(c2)O[C@@H]2CCN(C2)S3(=O)=O)C1,x,3.6,x,x
COc1ccc(NS(=O)(=O)c2cccc(C(=O)N(C)Cc3cccs3)c2)cc1,x,-12.1,2.2,26.7*
CCCS(=O)(=O)NC(=O)C1(C)CCN(C(=O)COc2ccccc2)C1 (configuration not stated),x,-5.7,-1.2,x
O=C1S/C(=C\c2ccc(O)c([N+](=O)[O-])c2)C(=O)N1c1ccccc1Cl,1.4,0.9,20.4,5.2
Cc1ccc2sc(N(CCCN(C)C)C(=O)CCS(=O)(=O)c3ccccc3)nc2c1C,-5.5,-13.8,-2.0,40.2*
O=C(Cc1cccc2ccccc12)NC1CCCCCC1,x,x,-1.9,x
O=C(O)COc1ccc(/C=N/NC(=O)c2ccc(-c3csc(Nc4ccc(Cl)cc4)n3)cc2)cc1,86.0*,2.1,0.2,x
COc1ccc(C(=O)CSc2nc(=O)n3ccc(C)cc3n2)cc1,x,-1.5,-2.8,x
N/C(CSc1ccc(Cl)cc1)=N\NC(=O)c1ccncc1,9.3,-11.7,-2.8,20.0*
COc1ccc(OC)c2sc(N(CCCN(C)C)C(=O)CCS(=O)(=O)c3ccccc3)nc12,x,1.4,7.3,37.2*
CCCC(=O)NC(c1ccc(Cl)cc1Cl)c1ccc2cccnc2c1O (configuration not stated),90.8*,-23.2,28.8,0.6
O=C(Nc1cccc(N=Cc2cc(Cl)cc(Br)c2O)c1)c1ccco1,40.0,-3.2,-2.5,18.2*
CN(CCO)c1nc(N)c2c(N)nc3c(c2c1C#N)CC(=O)N3Cc1cccs1,101.2*,-3.9,0.0,1.5
O=C(OC12CCCN(C1)/C(=C/c1ccc(Cl)cc1)C2)C1CCCC1 (configuration not stated),x,-0.6,x,x
CC1=NN(C(C#N)c2ccccc2)C(c2ccccc2)C1 (configuration not stated),-0.2,-2.3,-5.2,18.5*
S=C(NCc1ccccc1)Nc1cccc2cnccc12,-4.6,-0.4,-0.3,-1.4
Cc1ccc2c(c1)N(CC(=O)N1CCCCC1C)C(=O)CO2 (configuration not stated),-19.0,-14.2,4.3,0.1
SMILES,UBC9 SUMO inh,TDP2 inh,NSD2 inh,CTSL1 counter
O=CN1CCN(C(=O)c2ccc(-c3nc4ccccc4s3)s2)CC1,-1.1,-1.1,3.4,25.9*
c1ccc2c(c1)Nc1nc3ccccc3nc1N2,x,x,-6.7,x
Cc1nc2c(Br)cc(Br)cc2c(=O)n1-c1ccccc1NC1OCC(O)C(O)C1O (configuration not stated),x,-0.1,0.3,x
COc1cc(/C=C(\C#N)C(=O)Nc2ccc(C(=O)O)cc2)ccc1OC(=O)c1cccc(F)c1,1.2,2.7,4.1,-0.2
N=C1S/C(=C\c2ccco2)C(=O)N1c1nccs1,94.1*,12.7,7.6,0.5
CCCC[n+]1ccn(C2=C([O-])c3ccccc3C(=O)/C2=N\S(=O)(=O)c2ccccc2)c1,-2.7,-1.1,31.1,9.2
COc1cc(NCc2ccccc2O)c2ncccc2c1,7.1,-2.1,-0.6,x
O=C(NC1C(=O)NNC1c1ccccc1)c1ccccc1 (configuration not stated),13.0,15.0,-1.5,-2.2
Cn1cccc1CC(=O)N/N=C/C=C/c1ccco1,80.0*,-11.7,-2.2,5.4
O=C(OCCCOC(=O)c1ccc([N+](=O)[O-])o1)c1ccc([N+](=O)[O-])o1,x,15.3,0.3,22.6*
CCN(CC(=O)Nc1ccccc1C(F)(F)F)C(=O)c1ccccc1OCc1ccc(F)cc1,x,-15.2,-0.3,x
COc1ccc(/C=C/c2nnc(NC(=O)CSc3ccc(C)cc3)s2)cc1,50.1*,15.6,-0.2,2.9
Cc1ccc(-n2c(O)c(C=Nc3ccccc3-c3n[nH]c(=S)[nH]c3=O)c3ccccc3c2=O)cc1C,53.0*,6.4,7.2,x
O=C(Nc1ccccc1N1CCCCC1)c1ccc(-c2cccc(Cl)c2)o1,5.7,-10.1,-2.2,9.7
CCc1cccc(NC(=O)CCCCCC2NC(=O)NC2C)c1 (configuration not stated),-17.5,-11.0,x,4.5
COc1cc2c(cc1OC)C(=O)C(Br)CC2 (configuration not stated),x,x,139.8*,x
CCCC(C(=O)Nc1ccc(C)c(S(=O)(=O)N2CCOCC2)c1)c1ccccc1 (configuration not stated),x,-4.5,0.4,-2.9
N#C/C(=C\c1ccc(O)c(Br)c1)C(=O)NCc1ccccc1,16.8,-7.3,x,22.5*
C[C@H]1CCC[C@@]2(O[C@H](CCO)C[C@H](O)[C@H]2O)O1,x,-6.8,x,-2.6
CC1(C(=O)NS(=O)(=O)c2ccc(Cl)s2)CCN1C(=O)Cc1ccccc1Cl (configuration not stated),x,1.9,-4.1,x
CCOC(=O)Cn1nc(-c2ccccc2)nc1-c1ccccc1,19.0,-3.1,-5.2,3.1
COc1cccc(-c2nc(NCc3ccccc3)c3ccccc3n2)c1O,9.5,-16.6,-1.6,20.7*
CCc1nc2ccc(C(=O)Nc3cccc(OCC(=O)N(C)C)c3)cn2c1N(CCC(C)C)CCN(C)C,x,4.1,1.5,x
O=c1[nH][nH]c2c(N=Cc3ccccc3O)ccc(F)c12,66.3*,x,x,x
Nc1ccc(Nc2ccccc2)c(Cl)c1,-31.6,3.5,5.4,7.0
SMILES,UBC9 SUMO inh,TDP2 inh,NSD2 inh,CTSL1 counter
COc1cccc2c(SCC(=O)N/N=C/c3ccccc3)cc(C)nc12,20.5,4.4,0.8,-0.6
COC(=O)C1CN(Cc2ccc(OC)cc2)CCS(=O)(=O)N1Cc1cn(CCOC(C)=O)nn1 (configuration not stated),x,1.8,x,x
CCOc1cc(N2CCOCC2)c(OCC)cc1NC(=O)COC(=O)c1ccccc1C,-3.0,-20.1,1.6,-8.2
CC1=NN(c2ccccc2)C(=O)C1=Cc1ccccc1,x,72.9*,x,x
Cc1c(/C=N/Nc2ccc(F)cc2)c(O)n(C)c(=O)c1C#N,16.1,-3.0,6.4,6.3
CCOC(=O)[C@]12CCCC=C1N(CCC1=CCCCC1)C(=O)[C@H](CC(=O)NCC1CCCCC1)C2,x,-2.2,x,x
Cc1noc(C)c1S(=O)(=O)NC(=O)C1(C)CCN1C(=O)Cc1ccc(Cl)cc1Cl (configuration not stated),x,-13.9,-6.8,x
CCCN1/C(=C2/SC(=S)N(CC)C2=O)C=Cc2ccccc21,-15.9,0.3,16.9,30.1*
OC[C@@H]1CN(Cc2cccs2)C[C@H](n2cnc3c(NCc4ccco4)ncnc32)O1,x,8.1,2.9,x
